# Hits are enriched below; roughly 1.9% of the tested compounds scored in any of these assays.
# PGC1a acetyl inh = inhibitors of PGC1a acetylation signal, primary screen, cell-based, U2OS, AlphaScreen, inhibitor mode | AlphaScreen anti-acetyl-lysine; with virally co-expressed GCN5 acetyltransferase | inhibition, % at 15.6 µM | 350,000 tested, 0.17% active | AID 651687, 2012;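 active means every replicate shows inhibition of at least 40%; inconclusive means mean inhibition at least 40% but some replicate below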;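 further: 0% = neutral control wells and 100% = positive control wells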
# Xi reactivation = activators of inactive X chromosome reactivation, primary screen, imaging, XiGFP fibroblasts, GFP high-content imaging, set 2; XiGFP mouse fibroblasts, % GFP-positive cells imaging, 3 d; cells co-treated with 5-aza-dC sensitizer; scaled so ellipticine positive control = 100%; activation, % at 7.58 µM; 360,000 tested, 0.055% active; AID 743238, 2013;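 active means mean normalized replicate activation at least 10% and every replicate at or above 10%; inconclusive means only one of the two criteria met; inactive means mean below 10% and not all replicates reach 10%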;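 further: 0% = median of on-plate neutral control wells and 100% = ellipticine 6 µM median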
#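 Material: XiGFP fibroblasts, SV40-immortalized. Buffer or medium: DMEM plus 5-aza-dC sensitizer. Compound: single concentration per compound, delivered by pin transfer. Times: 3 days compound exposure. Controls: ellipticine 6 µM.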
# Cneo AK release = Cryptococcus neoformans cell lysis inducers, primary screen, AK release luminescence, single concentration | C. neoformans lysis, adenylate kinase release luminescence, 4 h; normalised: neutral wells 0, clomiphene wells 100 | 360,000 tested, 0.2% active | lysis activity, % at 15 µM;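 active means mean lysis activity across replicates of at least 80%, whatever share of replicates individually reach that level; inactive means mean lysis activity below 80%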
#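 Assay system: log-phase C. neoformans yeast / Quantity: yeast cell density of 5 × 10^6 cells/mL / Medium: fresh YPD growth medium / Compound: single dose / Timing: static 4 h at 37 °C with compound, 1 h detection / Measured by: adenylate kinase release luminescence / Read-out: lysis from increased AK signal / Benchmarks: Clomiphene as positive lysis control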
# CFTR F508del cor = F508del CFTR correction, initial screen, CFBE line, single point; CFBE cells, YFP halide quenching; stimulated with forskolin plus potentiator P3; % fluorescence drop versus neutral controls; activity (quench increase), % at 7.58 µM; 350,000 tested, 0.36% active;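 active means mean added fluorescence quench of at least 8% versus neutral control, with both replicates also reaching 8%; inconclusive means only one of the mean or replicate conditions met; inactive means mean below 8% and not both replicates reaching 8%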;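 further: cells transiently co-express mutant CFTR-F508del with the halide-sensitive YFP; corrector assay measuring rescue of mutant channel to the surface after 24 h compound exposure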
# FN deposit inh = inhibitors of fibronectin matrix deposition, primary screen, AH1F cells, Alexa488-fibronectin fluorescence, plate reader. 350,000 tested, 0.086% active. inhibition, % at 12.6 µM. AID 743247, 2014. AH1F fibroblasts, overnight;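 active means mean inhibition across replicates of 30% or more, regardless of how many single replicates reach that level; inconclusive means mean under 30% yet at least half of replicates reach 30%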;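 further: positive control wells lacked labelled fibronectin entirely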
#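 Assay system: AH1F fibroblast monolayer, labelled fibronectin deposition. Amount: 10000 cells per well. Also added: labelled fibronectin 24 nM. Compound: single-point pinned compound. Incubation: cell attachment 1 h, compound and FN exposure overnight. Detection: fluorescence after three HBSS washes, excitation 485 nm, emission 525 nm. Read-out: inhibition of fibronectin deposition signal.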
# DENV2 CPE rescue = inhibitors of DENV2 cytopathic effect, primary screen, cell-based, plate reader, single concentration; 350,000 tested, 1.7% active; CPE inhibition, % at 9.99 µM; DENV2-infected cells, cytopathic effect rescue; in the data active means CPE inhibition above about 20%, passing the limit was not always enough; inconclusive means no clear call, values can overlap the other calls; tested in BHK-21 cells;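 further: 0% = median of neutral control wells and 100% = median of positive control wells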
# Starred values were filed as active, the others as inactive; u = inconclusive; x = no result shown.
SMILES,PGC1a acetyl inh,Xi reactivation,Cneo AK release,CFTR F508del cor,FN deposit inh,DENV2 CPE rescue
C[C@H](CO)N1C[C@H](C)[C@H](CN(C)CC2CC2)Oc2c(cccc2N(C)C)C1=O,3.1,0.3,3.5,-4.4,-8.4,43.8*
Cc1ccc(C(=O)NCC(=O)OCC(=O)c2cc(C)n(Cc3ccco3)c2C)cc1,x,0.0,3.4,-0.5,-0.2,-4.7
CC(C)[C@H](NC(=O)C1CC1)C(=O)N1CCC[C@H]1C(=O)NCCc1ccccc1Cl,x,0.2,x,-0.2,-1.6,28.9*
CC1(C(=O)NCc2ccccc2)Cc2c(-c3ccc(C(N)=O)cc3)ccnc2O1 (stereo not drawn),x,1.3,0.7,14.5*,11.6,6.0
CC(=O)c1c(C)[nH]c(C(=O)OCC(=O)N(C)c2c(N)n(Cc3ccccc3)c(=O)[nH]c2=O)c1C,x,0.2,-3.3,2.1,6.8,142.6*
O=C1C(Nc2ccccc2)=C/C(=N/S(=O)(=O)c2cccs2)c2ccccc21,59.3*,x,-4.0,x,x,x
Cc1ccccc1-n1ncc2c1CC(C)(C)CC2NC(=O)CSc1ccncc1 (stereo not drawn),1.2,0.7,-0.3,-2.3,7.3,107.8*
NS(=O)(=O)c1ccc(NC(=O)c2cccc3cc4ccccc4nc23)cc1,x,1.5,x,18.5*,1.6,-2.2
CO[C@@H]1CN(C)C(=O)c2cc(NC(=O)c3ccccc3)ccc2OC[C@@H](C)N(C(C)=O)C[C@H]1C,-6.9,0.1,-1.0,0.9,-19.6,-1.9
O=C(O)C1=C[C@@H](C2CCCCC2)C[C@@H](OCc2ccc(CO)cc2)O1,x,0.0,14.3,1.6,5.1,u
Cc1noc(C)c1NC(=O)Nc1ccc2c(c1)C(=O)N([C@@H](C)CO)C[C@@H](C)[C@H](CN(C)Cc1ccccc1)O2,x,0.1,50.1,-0.4,x,9.4
CO[C@@H]1CN(C)C(=O)c2ccc(NC(=O)c3cnccn3)cc2OC[C@@H](C)N(C)C[C@@H]1C,x,-0.2,x,-0.4,-2.6,-9.5
COc1ccc2c3c(n(C)c2c1)[C@@H](CO)N(CC1CC1)CC31CN(C(=O)CC2CC2)C1,-3.1,0.1,x,0.7,2.5,20.8*
CN(CCOc1ccc(Cl)cc1)CC(=O)Nc1ccc(OC(F)(F)F)cc1,0.0,0.1,0.7,-1.8,-3.9,2.1
CC(C)(C)NC(=O)C(c1cccc2ccccc12)n1c(=O)c(-c2ccccc2)nc2ccccc21 (stereo not drawn),x,-0.2,x,1.0,-3.8,27.1*
Cn1cc(-c2ccccc2C(N)=O)c(=O)c2cc(Cl)ccc21,2.4,0.3,2.8,0.4,-0.8,-3.7
COc1ccc(NC(=O)CN(C)CCOc2ccc(Cl)cc2)cc1OC,-7.8,0.1,4.1,3.7,6.2,47.2*
CC(C)C[C@H](NC(=O)c1nc[nH]c1C(=O)N1CCN(C(=O)OC(C)(C)C)CC1)C(=O)OC(C)(C)C,x,0.0,4.5,12.3*,-0.5,-9.4
COCCNc1nc(NCCOc2ccccc2Cl)c2sccc2n1,7.6,0.0,-1.7,-2.6,x,-1.6
Cc1ccccc1-n1ncc2c1CC(C)(C)CC2NC(=O)c1ccncc1 (stereo not drawn),-7.3,0.1,0.8,-1.7,-1.0,-4.9
CCN1CCc2c(sc(NC(=O)CN3C(=O)c4ccccc4C3=O)c2C(N)=O)C1,4.9,0.0,2.0,-3.3,-7.2,-1.5
C[C@@H]1CN([C@H](C)CO)C(=O)c2cc(NC(=O)C3CCCCC3)ccc2O[C@H]1CN(C)CC1CCCCC1,-7.8,-0.9,-1.2,1.5,-7.2,-3.1
Cc1cc(N2CCN(C)CC2)n2nc(-c3ccc(Cl)cc3)nc2n1,x,0.0,x,-1.4,3.2,35.1*
O=C(O)CC1S/C(=N/N=C/c2ccc(Br)cc2)N(c2ccccc2)C1=O (stereo not drawn),75.2*,0.0,-0.8,-1.4,5.6,-1.1
N#C[C@H]1[C@@H](c2ccc(C#CCC3CCCC3)cc2)[C@@H](CO)N1C(=O)c1ccccn1,0.5,0.4,111.4*,0.1,-3.3,-15.4
SMILES,PGC1a acetyl inh,Xi reactivation,Cneo AK release,CFTR F508del cor,FN deposit inh,DENV2 CPE rescue
Cc1noc(C)c1NC(=O)Nc1ccc2c(c1)CC(=O)N([C@@H](C)CO)C[C@@H](C)[C@H](CN(C)C(=O)Nc1ccc(F)cc1)O2,0.3,0.1,6.5,2.8,x,-8.1
O=C(CCCOc1ccc(Cl)cc1Cl)NCCc1nnc2ccccn12,x,0.0,x,-1.4,5.4,-1.7
O=C(O)CC1SC(=Nc2ccccc2)N(c2ccccc2)C1=O (stereo not drawn),-0.5,x,-4.5,x,x,x
C[C@@H]1CN([C@@H](C)CO)C(=O)Cc2cc(NC(=O)Nc3ccccc3)ccc2O[C@H]1CN(C)S(=O)(=O)c1cn(C)cn1,1.4,-0.4,0.9,-1.0,x,6.6
Cc1ccccc1Nc1nc(N)nc(-c2oc3ccccc3c2C)n1,6.4,0.1,5.5,-2.1,2.9,68.7*
COc1ccc2c3c(n(C)c2c1)[C@@H](CO)N(C(=O)C1CCOCC1)CC31CN(C(=O)C2CC2)C1,x,0.0,x,-0.8,-8.0,-0.8
O=C1[C@H]2[C@@H](c3ccc(F)cc3)N3C(=O)N(c4cccc(F)c4)C(=O)[C@@]3(Cc3ccc(Cl)cc3)[C@H]2C(=O)N1C1CCCCC1,0.6,-0.3,-0.7,0.7,-4.5,23.8*
CCOc1ccc(NC(=O)CSc2nc(N)c(-c3ccccc3)c(=O)[nH]2)cc1,1.3,0.0,x,-2.6,-6.7,-2.2
COc1ccc(-n2nc(C#N)c(Cl)cc2=O)cc1,89.9*,0.0,x,-10.9,9.8,0.7
CC(C)(C)c1ccc(C(=O)O/N=C(\N)c2ccccc2)cc1,x,0.3,-3.7,3.0,-2.1,-5.1
C[C@H]1CCCCO[C@@H](CN(C)C(=O)c2ccccc2)[C@@H](C)CN([C@@H](C)CO)C(=O)c2cc(NC(=O)c3ccncc3)ccc2O1,-47.7,0.0,85.7*,-3.1,x,-3.0

# Assay outcomes as filed in PubChem.
